Screening data: PubChem BioAssay, Johns Hopkins Ion Channel Center
Rows were chosen to be rich in hits. Some 3.5% of all compounds tested hit in one or more screens of this group.
MrgX1 antag: antagonists of human MrgX1 receptor, primary screen, HEK293 cells, Fluo-4 calcium flux; Mas-related G-protein coupled receptor member X1 (Homo sapiens), Q96LB2; BAM8-22 antagonism; stronger effect = lower value; B-score at 10 µM; 310,000 compounds, 1.3% hits; AID 588676, 2011;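 active = calcium-response B-score plate-corrected more than 3 library SD below zero, starting fluorescence within 5 deviations, no agonist response on first addition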;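 note: peak minus trough fluorescence over baseline after final BAM8-22 challenge near maximal dose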
MrgX1 ag: agonists of human MrgX1 receptor, primary screen, HEK293 cells, Fluo-4 calcium flux; B-score at 10 µM; Fluo-4 calcium fluorescence, agonist mode; stronger effect = higher value; 310,000 compounds, 0.44% hits; Mas-related G-protein coupled receptor member X1 (Homo sapiens), Q96LB2;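 active = calcium response B-score plate-corrected fluorescence ratio at least 3 library SD, with starting fluorescence B-score inside 5 SD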
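System – MrgX1-expressing HEK293 cells · Incubation – cells plated overnight, dye loaded 0.5 h 37 °C, 0.5 h room temperature · Technique – kinetic Fluo-4 NW fluorescence of intracellular calcium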
MrgX1 allo act: positive allosteric modulators of MrgX1, primary screen, HEK293 cells, Fluo-4 calcium flux; Mas-related G-protein coupled receptor member X1 (Homo sapiens), Q96LB2; FDSS; stronger effect = higher value; B-score at 10 µM; 310,000 compounds, 0.63% hits;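 active = plate-corrected calcium response at least 3 library SD above typical, normal starting fluorescence, not activating the receptor alone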;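 note: compound read alongside a low EC10 to EC30 dose of BAM8-22 agonist; peak minus trough fluorescence over baseline measured at the second addition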
RGS4 block: RGS4 inhibitors, primary screen, cell-based, HEK293 M3R inducible RGS4, calcium flux | 310,000 compounds, 0.45% hits | AID 463165, 2010 | B-score at 10 µM | Fluo-4 calcium flux; stronger effect = higher value; triggered by carbachol at its EC20;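 active = B-score, a plate-corrected calcium signal, over three deviations above library mean, with baseline fluorescence within five deviations of library mean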;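 note: RGS4 expression induced by doxycycline in cells with stable M3 receptor; B-score is computed from the integrated fluorescence ratio over baseline after carbachol; higher B-score means a larger calcium signal and so more RGS4 inhibition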
Target sequence (P49798 whole entry, looked up): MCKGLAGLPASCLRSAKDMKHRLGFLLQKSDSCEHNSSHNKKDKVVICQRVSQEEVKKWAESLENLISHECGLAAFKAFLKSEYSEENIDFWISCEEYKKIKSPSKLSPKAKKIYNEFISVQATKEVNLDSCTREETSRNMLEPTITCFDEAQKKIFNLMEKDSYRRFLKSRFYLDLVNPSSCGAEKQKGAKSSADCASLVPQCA
RGS4 pot: RGS4 potentiators or activators, primary screen, cell-based, HEK293 M3R inducible RGS4, calcium flux; AID 463111, 2010; B-score at 10 µM; 310,000 compounds, 0.92% hits; carbachol calcium flux Fluo4; stronger effect = lower value;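 active = B-score of the integrated calcium signal more than 4 SD below the library mean, with starting fluorescence not abnormally high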;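 note: negative B-score means reduced calcium response which marks RGS4 activation or potentiation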
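test system = HEK293 cells with stable M3R and inducible RGS4 | schedule = recording 10 s baseline at 1 Hz, 100 s post-agonist | technique = Fluo4-AM (2 µM) calcium-flux fluorescence, kinetic read | measure = Agonist-evoked peak-minus-minimum fluorescence over baseline, integrated ratio, B score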
RGS4 act valid: reduced carbachol calcium response, RGS4-induced M3R cells, confirmation, RGS4 activator project, cell-based, HEK293 M3R/RGS4 inducible, calcium flux, duplicate | inhibition, % at 10 µM | 1,100 compounds, 89% hits | shares compounds with RGS4 pot | carbachol calcium flux Fluo4;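 active = inhibition above 3 SD of the buffer control wells, cut at about 41% in these data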;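 note: signal is the integrated peak-minus-minimum Fluo4 fluorescence over baseline ratio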
RGS4 act ctr: RGS4 activator counter-screen hit in non-induced cells. shares compounds with RGS4 pot. HEK293 M3R non-induced RGS4, Fluo4 calcium flux; after carbachol challenge at its EC90. inhibition, % at 10 µM. 1,100 compounds, 82% hits. AID 602283;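 active = inhibition exceeding 3 SD of buffer-only control wells, cut at about 26% in these data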;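 note: percent drop in integrated peak-minus-baseline over baseline Fluo4 ratio after carbachol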
A number is an active result; 0 = inactive; - = no result given.

SMILES	MrgX1 antag	MrgX1 ag	MrgX1 allo act	RGS4 block	RGS4 pot	RGS4 act valid	RGS4 act ctr
Cc1nccn1CC(O)Cn1c2ccccc2c2ccccc21 (configuration not stated)	0	0	0	0	-7.7	86	29
OCCCNc1cc(-c2ccccc2)nc2cc(-c3ccc(F)cc3)nn12	0	0	0	0	-8.8	68	42
c1ccc(NC2=NCCN2CC2CCCCCC2)cc1	0	0	0	-	-	-	-
COc1cc2c(cc1Cl)/C(=C\CCN(C)C)c1ccccc1S2	0	0	0	0	-9.67	92.0	67.3
Cc1[nH]c2ccccc2c1Cc1n[nH]c(=S)n1C	0	0	0	0	-8.19	0	0
CO/N=C/C(c1ccc(Cl)nc1)S(=O)(=O)c1ccccc1 (configuration not stated)	0	0	0	0	0	-	-
CC1=CC(C)(C)N(C(=O)CNC2CCCCC2)c2cc(C)ccc21	0	0	0	0	-8.5	94	97
CN1CC=C2C(C#N)=C(N)C(C#N)(C#N)[C@H](c3ccoc3)[C@H]2C1	0	0	0	0	0	-	-
O=C(Cn1ccc2ccccc2c1=O)NCCC(=O)NC1CCN(Cc2ccccc2)CC1	0	0	0	0	0	-	-
CCN(CC)CCOC(c1ccccc1)c1ccc(C)cc1 (configuration not stated)	0	0	0	0	0	-	-
N=c1c2c(-c3ccccc3)c(-c3ccccc3)n(Cc3ccco3)c2ncn1Cc1ccccc1	0	0	0	0	-11	93.0	94.8
O=C(CN1CCCCC1)Nc1ccccc1Oc1ccccc1	0	0	0	0	-8.2	61	84
COc1ccc(C2=NOC(C(=O)NCCCn3ccnc3)C2)cc1 (configuration not stated)	0	0	0	0	0	-	-
O=C(CSc1c2c(nc3ccc(Cl)cc13)CCCC2)NCCCN1CCOCC1	0	0	0	0	-11	92	91
CN(CC(=O)Nc1ccccc1N1CCCC1)S(=O)(=O)c1ccc(F)cc1	0	0	0	0	0	-	-
CC1(C)C(=O)CC[C@@]2(C)[C@H]1CC[C@@]1(C)CC3=C(CC[C@@H]12)[C@@]1(C)CCC(=O)C(C)(C)[C@@H]1CC3	0	0	0	-	-	-	-
CCc1ccccc1NC(=O)c1cccc(NC(=O)/C=C/c2ccco2)c1	0	0	0	0	0	-	-
COc1ccc(C(=O)Nc2ccccc2N2CCN(C(=O)c3ccccc3)CC2)cc1Br	0	0	0	0	-9.4	64	26
CCc1ccc(NC(=O)CCc2nc3cccnc3n2Cc2ccc(OC)cc2)cc1	0	0	0	0	-8	0	0
Cc1cccc(N=Nc2c(N)n[nH]c2-c2ccc(Cl)cc2)c1	0	0	0	0	0	-	-
Cc1ccc(C(OCC(C)(C)C[N+](C)(C)C)c2ccccc2)cc1 (configuration not stated)	0	0	0	0	-11	88	63
COc1ccc(N2C(=O)CSC2c2cccc(OC)c2OC)cc1 (configuration not stated)	0	0	0	0	-11	86	46
Cc1cccc2nc(COc3ccc(Cl)c4cccnc34)cn12	0	0	0	0	-10	0	84
Cn1cc(CN2C[C@]3(C)C[C@H]2CC(C)(C)C3)c(-c2ccc3c(c2)OCCO3)n1	0	0	0	0	-8.9	88	47
CCN1CCN(C(=O)c2ccc3nc(-c4ccccc4)c(-c4ccccc4)nc3c2)CC1	0	0	0	0	-9.4	73	84
O=c1cc(/N=C/c2coc3cc(Br)ccc3c2=O)[nH]c(=S)[nH]1	0	0	0	0	0	-	-
